The values below come from ChEMBL document CHEMBL4411315, “Discovery of Novel Dual Histone Deacetylase and Mammalian Target of Rapamycin Target Inhibitors as a Promising Strategy for Cancer Therapy” (J Med Chem, 2019).

pIC50: −log10 of the molar value.

In series [1] the test system is MM1.S. The experiment in a line: Induction of apoptosis in human MM1S cells assessed as necrotic cells at 160 nM after 48 hrs by Annexin V-FITC/propidium iodide staining-based flow cytometric analysis (reference value: 0.32%). It is filed as functional. (In general: Flow cytometry measures light scatter and fluorescence of single cells or particles in a stream.)
The test system of series [2] is MM1.S. Kind of series: Induction of apoptosis in human MM1S cells assessed as viable cells at 80 nM after 48 hrs by Annexin V-FITC/propidium iodide staining-based flow cytometric analysis (reference value: 98.9%). It is filed as functional. The conditions noted are these: read-out: Activity.
Series [3] deals with MM1.S. Kind of series: Induction of apoptosis in human MM1S cells assessed as necrotic cells at 80 nM after 48 hrs by Annexin V-FITC/propidium iodide staining-based flow cytometric analysis (reference value: 0.32%). It is filed as functional.
Series [4] relates to MM1.S. The experiment in a line: Cell cycle arrest in human MM1S cells assessed as accumulation at G2/M phase at 1.25 nM after 24 hrs by propidium iodide/RNase staining-based FACS analysis (reference value: 26.29%). The class given is functional.
A short description of series [5]: Toxicity against NOD/SCID mouse xenografted with human MV4-11 cells assessed as effect on body weight at 10 mg/kg, iv administered every 2 days for 6 days. It is filed as organism-based. The conditions noted are these: in vivo. Summed up: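 MV4-11 cells (10^7 in 100 μL serum-free IMDM) were injected s.c. into the right flank of female NOD/SCID mice aged 5-6 weeks. Groups of 6 were randomised at 100-200 mm3. Dosing was i.v. every 2 days in physiological saline containing 2.5% DMSO and 10% cyclodextrin, pH 9. Tumours were measured by caliper every 2 days. Survivors were counted.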

The target in series [6] is Serine/threonine-protein kinase mTOR (Homo sapiens, UniProt P42345). Kind of series: Inhibition of mTOR in human MV4-11 cells assessed as decrease in ERK phosphorylation after 24 hrs by Western blot analysis. It is filed as cell-based. Summed up:
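Treatment of MV4-11 cells lasted 24 h at 0.01, 0.1, 1 and 10 μM. Lysis in RIPA buffer and BCA quantitation, then 30 μg protein by SDS-PAGE, PVDF transfer, 5% milk block, primary antibody overnight at 4 °C, HRP secondary 1 h and ECL detection. p-p70S6K (T389), p-4EBP1 (S65), p-Akt (S473) and p-ERK were probed.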
(In general: In western blotting, separated proteins are transferred to a membrane and probed.)

Another series deals with Histone deacetylase 5 (Homo sapiens, UniProt Q9UQL6). Kind of series: Inhibition of recombinant full length N-terminal GST-tagged human HDAC5 expressed in baculovirus expression system using Ac-peptide-AMC as substrate preincubated for 15 mins followed by substrate addition and measured after 1 hr by fluorescence assay.
Another series relates to MV4-11. The experiment in a line: Induction of apoptosis in human MV4-11 cells assessed as viable cells at 40 nM after 48 hrs by Annexin V-FITC/propidium iodide staining-based flow cytometric analysis (reference value: 84.1%). It is filed as functional. The note with it: MV4-11, 48 h, read-out: Activity.
Series [7] deals with MM1.S. The experiment in a line: Cell cycle arrest in human MM1S cells assessed as accumulation at G0/G1 phase at 2.5 nM after 24 hrs by propidium iodide/RNase staining-based FACS analysis (reference value: 49.22%). It is filed as functional.
Series [8] has as its target Histone deacetylase 1/2/3 (Homo sapiens) (UniProt Q13547+O15379+Q92769). Kind of series: Inhibition of HDAC1/2/3 in human MV4-11 cells assessed as increase in H3 acetylation after 6 hrs by Western blot analysis. The class given is cell-based. Summed up:
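MV4-11 cells treated 6 h at 0.01, 0.1 or 1 μM. Whole-cell protein extracted in RIPA buffer and quantified by BCA. 30 μg protein run on SDS-PAGE and transferred to PVDF. Blocked 1 h in 5% milk, primary antibody overnight at 4 °C, HRP secondary 1 h, ECL detection. Acetyl-histone H3 and acetyl-α-tubulin probed, with GAPDH as loading control.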

Series [9] relates to MM1.S. The experiment in a line: Induction of apoptosis in human MM1S cells assessed as viable cells at 40 nM after 48 hrs by Annexin V-FITC/propidium iodide staining-based flow cytometric analysis (reference value: 98.9%). The class given is functional. The conditions noted are these: read-out: Activity.

Histone deacetylase 5, sequence (Q9UQL6 whole entry): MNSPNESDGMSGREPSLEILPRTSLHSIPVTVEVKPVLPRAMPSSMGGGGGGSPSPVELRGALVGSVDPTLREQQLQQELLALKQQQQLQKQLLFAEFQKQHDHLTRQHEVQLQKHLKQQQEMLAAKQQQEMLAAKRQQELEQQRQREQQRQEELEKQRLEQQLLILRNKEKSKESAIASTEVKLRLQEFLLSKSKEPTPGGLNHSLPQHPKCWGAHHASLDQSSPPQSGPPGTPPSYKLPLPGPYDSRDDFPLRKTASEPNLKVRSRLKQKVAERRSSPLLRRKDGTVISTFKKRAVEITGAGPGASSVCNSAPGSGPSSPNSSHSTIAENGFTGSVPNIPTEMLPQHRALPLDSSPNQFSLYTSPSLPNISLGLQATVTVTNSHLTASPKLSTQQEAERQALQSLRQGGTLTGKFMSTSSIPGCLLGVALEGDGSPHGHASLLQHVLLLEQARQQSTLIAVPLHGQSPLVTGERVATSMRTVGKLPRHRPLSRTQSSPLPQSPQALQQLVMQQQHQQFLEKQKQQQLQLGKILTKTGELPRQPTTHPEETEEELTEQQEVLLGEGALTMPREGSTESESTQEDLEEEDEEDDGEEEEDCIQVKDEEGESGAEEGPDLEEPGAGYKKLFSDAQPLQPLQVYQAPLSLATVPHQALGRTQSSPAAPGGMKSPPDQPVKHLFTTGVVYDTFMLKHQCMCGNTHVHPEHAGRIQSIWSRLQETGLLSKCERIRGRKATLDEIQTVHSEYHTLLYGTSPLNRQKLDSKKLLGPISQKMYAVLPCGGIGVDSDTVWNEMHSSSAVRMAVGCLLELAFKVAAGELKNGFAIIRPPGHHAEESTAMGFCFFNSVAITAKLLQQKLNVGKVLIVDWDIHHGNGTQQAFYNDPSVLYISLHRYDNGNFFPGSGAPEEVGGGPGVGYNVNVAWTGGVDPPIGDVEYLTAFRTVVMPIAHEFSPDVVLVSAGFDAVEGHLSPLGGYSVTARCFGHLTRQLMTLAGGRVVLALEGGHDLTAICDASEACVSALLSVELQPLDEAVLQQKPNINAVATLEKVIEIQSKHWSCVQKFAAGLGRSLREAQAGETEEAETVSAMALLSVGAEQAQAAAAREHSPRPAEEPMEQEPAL

Broadly, the pIC50 is the negative decadic logarithm of the IC50, by convention in mol/L. For `C[C@@H]1CN(C(=O)Nc2ccc(-c3nc(N4CCOCC4)c4cnn(CCCCCCC(=O)NO)c4n3)cc2)CCO1`, the Activity in the series with MM1.S [1] is reported as 3.39%; in the series on MM1.S [3], 1.78%; in the series with MM1.S [4], 24.1%; in [5], “Non-Toxic”; with MM1.S [7], 52.62%. In the series with MM1.S [2], the viability at 0.08 µM was determined as 49.7%. The inhibition result in series [6] and in series [8] was “Dose-dependent effect” throughout. Moreover, the pIC50 at Histone deacetylase 5 is below 6.00. Further, the results for the viability at 0.04 µM in the series with MV4-11 and in the series with MM1.S [9] were 2.99% and 70.1%, respectively.
